Measured values of several laboratories.
Lines come from different studies, so protocols differ.
CA1: Carbonic anhydrase 1 (CA1, Homo sapiens, UniProt P00915)
gag-pol reverse transcriptase: Gag-Pol polyprotein, reverse transcriptase (gag-pol, Human immunodeficiency virus 1, UniProt P03366)
ACKR3: Atypical chemokine receptor 3 (ACKR3, Homo sapiens, UniProt P25106)
LATS1: Serine/threonine-protein kinase LATS1 (LATS1, Homo sapiens, UniProt O95835)
SLC18A2: Synaptic vesicular amine transporter (SLC18A2, Homo sapiens, UniProt Q05940)
UGT1A4: UDP-glucuronosyltransferase 1A4 (UGT1A4, Homo sapiens, UniProt P22310)

Nc1ccc(S(=O)(=O)c2ccc(N)cc2)cc1 — IC50 (CA1; enzyme activity, inhibitor, absorbance; pH 7.4): 17.1 µM
CCCCNc1c2c([nH]c(=O)c1C(=O)OCC)CCC2 — IC50 (gag-pol reverse transcriptase; enzyme activity, inhibitor): > 100 µM
CC(C)(C)NC(=O)C1CCN(Cc2cccc(NC(=O)c3ccc(F)cc3)c2)CC1 — IC50 (ACKR3; ligand displacement, BRET): 0.0631 µM
Cc1cc(-c2ccnc3[nH]cc(F)c23)cc(F)c1[C@@]1(O)[C@H](C)CN(C(=O)CN)C[C@@H]1C — IC50 (LATS1; enzyme activity, inhibitor, radiometric): 0.0018 µM
Cn1cc2c(C(=O)O)ccc(NS(=O)(=O)c3ccc(OCC4CCC4)c(Cl)c3)c2n1 — IC50 (cGMP-dependent 3',5'-cyclic phosphodiesterase (PDE2A, Homo sapiens, UniProt O00408); enzyme activity): > 200 µM
Cc1cc(-c2ccnc3[nH]cc(F)c23)cc(F)c1[C@@]1(O)[C@H](C)CNC[C@@H]1C — IC50 (LATS1; target engagement in cells, BRET): 0.027 µM
CN1CCC(CNc2ccc3ncc(-c4cccc(OC(F)(F)F)c4)n3n2)CC1 — IC50 (Alpha-2A adrenergic receptor (ADRA2A, Homo sapiens, UniProt P08913); cAMP, antagonist): 5.17 µM
CC(C)Nc1cccnc1N1CCN(C(=O)c2cc3cc(NS(C)(=O)=O)ccc3[nH]2)CC1 — IC50 (SLC18A2; transporter uptake, inhibitor): 4.04 µM
CCOC(=O)N1CCC(=C2c3ccc(Cl)cc3CCc3cccnc32)CC1 — IC50 (CA1; enzyme activity, inhibitor, absorbance; pH 7.4): 11.9 µM
O=C1CC2(CCCC2)CC(=O)N1CCCCN1CCN(c2ncccn2)CC1 — IC50 (SLC18A2; transporter uptake, inhibitor): 2.19 µM
OC1(c2ccc(-c3ccnc4[nH]cc(F)c34)cc2)CCCNCC1 (stereo not drawn) — IC50 (LATS1; target engagement in cells, BRET): 7.09 µM
CCCCCCCCCC(=O)CC(=O)Nc1ccccc1 — IC50 (Transcriptional activator protein LasR (lasR, Pseudomonas aeruginosa, UniProt P25084); reporter gene, antagonist): 1.1 µM
CC(C)[C@H](N)C(=O)OCCOCn1cnc2c(=O)[nH]c(N)nc21 — IC50 (CA1; enzyme activity, inhibitor, absorbance; pH 7.4): 12.8 µM
CCc1nn(CCCN2CCN(c3cccc(Cl)c3)CC2)c(=O)n1CCOc1ccccc1 — IC50 (SLC18A2; transporter uptake, inhibitor): 0.667 µM
OC(Cn1cncn1)(Cn1cncn1)c1ccc(F)cc1F — IC50 (CA1; enzyme activity, inhibitor, absorbance; pH 7.4): 11.1 µM
Cc1cc2c(cc1C)N[C@H](c1ccccc1)[C@@H](O)C(=O)N2 — IC50 (Receptor tyrosine-protein kinase erbB-2 (ERBB2, Homo sapiens, UniProt P04626); enzyme activity, inhibitor, ELISA): 0.023 µM
COc1cc2nc(N3CCN(C(=O)c4ccco4)[C@H]4CCCC[C@H]43)nc(N)c2cc1OC (racemic) — IC50 (SLC18A2; transporter uptake, inhibitor): 0.146 µM
CC1CNCCC1(O)c1ccc(-c2ccnc3[nH]cc(F)c23)cc1 (stereo not drawn) — IC50 (LATS1; target engagement in cells, BRET): 2.21 µM
C=CCCCNc1c2c([nH]c(=O)c1C(=O)OCC)CCC2 — IC50 (gag-pol reverse transcriptase; enzyme activity, inhibitor): > 100 µM
Cc1cncc(CN2CCC(=C3c4ccc(Cl)cc4CCc4cccnc43)CC2)c1 — IC50 (CA1; enzyme activity, inhibitor, absorbance; pH 7.4): 14.7 µM
CNC(=O)c1ccccc1Nc1nc(Nc2ccc(N3CCNCC3)cc2)ncc1Cl — IC50 (LATS1; target engagement in cells, BRET): 0.301 µM
CC(C)(C(=O)O)c1ccc(C(O)CCCN2CCC(C(O)(c3ccccc3)c3ccccc3)CC2)cc1 (stereo not drawn) — IC50 (Carbonic anhydrase 2 (CA2, Homo sapiens, UniProt P00918); enzyme activity, inhibitor, absorbance; pH 7.4): 28.4 µM
O=C(CCCN1CC=C(n2c(=O)[nH]c3ccccc32)CC1)c1ccc(F)cc1 — IC50 (SLC18A2; transporter uptake, inhibitor, radiometric; cell membranes): 0.154 µM
C[C@@H]1CNC[C@H](C)[C@@]1(O)c1ccc(-c2ccnc3[nH]cc(F)c23)cc1 — IC50 (LATS1; enzyme activity, inhibitor, radiometric): 0.011 µM
[H]/N=C(/N)c1ccc(NCc2nc3cc(C(=O)N(CCC(=O)O)c4ccccn4)ccc3n2C)cc1 — IC50 (Plasminogen (PLG, Homo sapiens, UniProt P00747); enzyme activity, inhibitor, absorbance): 1.7 µM
NC(=O)c1nnn(Cc2cc(Cl)c(C(=O)c3ccc(Cl)cc3)c(Cl)c2)c1N — IC50 (5-hydroxytryptamine receptor 3A (HTR3A, Homo sapiens, UniProt P46098); ion current): 4.35 µM
C[C@H]1[C@H](C)CC[C@]2(C(=O)O)CC[C@]3(C)C(=CC[C@@H]4[C@@]5(C)C[C@@H](O)[C@H](O)C(C)(C)[C@@H]5CC[C@]43C)[C@H]12 — IC50 (UGT1A4; enzyme activity, inhibitor; human, liver microsomes): 2.66 µM
Cn1cnc([N+](=O)[O-])c1Sc1ncnc2nc[nH]c12 — IC50 (CA1; enzyme activity, inhibitor, absorbance; pH 7.4): 18.4 µM
NC/C(=C\F)COc1cccc(Cn2c(=S)[nH]c(=O)c3[nH]cnc32)c1 — IC50 (Diamine oxidase [copper-containing] (AOC1, Homo sapiens, UniProt P19801); enzyme activity, inhibitor): > 30 µM
CCOC(=O)c1c(NCCC2CC2)c2c([nH]c1=O)CCC2 — IC50 (gag-pol reverse transcriptase; enzyme activity, inhibitor): > 100 µM
CC(C)=CCC/C(C)=C/CC/C(C)=C/Cc1c(O)cc(C)c(C(=O)O)c1O — IC50 (Sodium channel protein type 2 subunit alpha (SCN2A, Homo sapiens, UniProt Q99250); ion current, inhibitor, patch clamp): 1.61 µM
CC(=O)N1C[C@@H](C)[C@](O)(c2c(C)cc(-c3ccnc4[nH]cc(F)c34)cc2F)[C@@H](C)C1 — IC50 (LATS1; enzyme activity, inhibitor, radiometric): 0.0067 µM
CCOC(=O)c1c(NCCC(C)C)c2c([nH]c1=O)CCC2 — IC50 (gag-pol reverse transcriptase; enzyme activity, inhibitor): 88.7 µM
O=c1[nH]c(=O)n([C@H]2C[C@H](O)[C@@H](CO)O2)cc1/C=C/Br — IC50 (CA1; enzyme activity, inhibitor, absorbance; pH 7.4): 12.4 µM
CCCNc1c2c([nH]c(=O)c1C(=O)OCC)CCC2 — IC50 (gag-pol reverse transcriptase; enzyme activity, inhibitor): 76.4 µM
CC(C)(C)NC(=O)C1CCN(Cc2cccc(/N=N/c3ccc(C(F)(F)F)cc3)c2)CC1 — IC50 (ACKR3; ligand displacement, BRET): > 10 µM
C[C@@H]1CC[C@@]2(OC1)O[C@H]1C[C@H]3[C@@H]4CC[C@H]5C[C@@H](O)CC[C@]5(C)[C@H]4CC(=O)[C@]3(C)[C@H]1[C@@H]2C — IC50 (UGT1A4; enzyme activity, inhibitor; human, liver microsomes): 2.23 µM
CCOC(=O)c1c(NCCCO)c2c([nH]c1=O)CCC2 — IC50 (gag-pol reverse transcriptase; enzyme activity, inhibitor): > 100 µM
CC(C)(C)NC(=O)C1CCN(Cc2cccc(/N=N/c3ccccc3F)c2)CC1 — IC50 (ACKR3; ligand displacement, BRET): 1.26 µM
O=C1CCc2ccc(OCCCCN3CCN(c4cccc(Cl)c4Cl)CC3)cc2N1 — IC50 (SLC18A2; transporter uptake, inhibitor, radiometric; cell membranes): 0.036 µM
CCOC(=O)c1c(N(CC)CC)c2c([nH]c1=O)CCC2 — IC50 (gag-pol reverse transcriptase; enzyme activity, inhibitor): > 100 µM
CN1CCN(CCCN2c3ccccc3Sc3ccc(Cl)cc32)CC1 — IC50 (SLC18A2; transporter uptake, inhibitor): 3.72 µM
CCOC(=O)c1c(NCC(C)C)c2c([nH]c1=O)CCC2 — IC50 (gag-pol reverse transcriptase; enzyme activity, inhibitor): 33.9 µM
COc1cc2c(N)nc(N3CCN(C(=O)OCC(C)(C)O)CC3)nc2c(OC)c1OC — IC50 (SLC18A2; transporter uptake, inhibitor): 0.022 µM
OC1(c2ccc(-c3ccnc4[nH]cc(F)c34)cc2)CCNCC1 — IC50 (LATS1; enzyme activity, inhibitor, radiometric): 0.0029 µM
